Screening results deposited in PubChem BioAssay by several laboratories.
Most compounds without a hit are left out; they make up all but 2.6% or so of the library.
IMP-1 inh: IMP-1 metallo-beta-lactamase inhibitors, primary screen, biochemical, epi-absorbance readout, Pseudomonas aeruginosa enzyme. metallo-beta-lactamase IMP-1 (Pseudomonas aeruginosa). purified IMP-1, nitrocefin hydrolysis, epi-absorbance fluorescence. inhibition, % at 5.6 µM. 0.45% of 290,000 active;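 active means inhibition above the mean plus 3 SD of all compounds in the same screening run, cut at about 4.5% in these data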;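 further: 0% = IMP-1 with DMSO and 100% = DMSO wells lacking enzyme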
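Test system: recombinant IMP-1 enzyme, purified / Medium: HEPES buffer pH 7.1 with ZnSO4 and Brij 35 / Doses: single dose, 5.6 µM / Times: 25 °C, 15 min preincubation, 25 min reaction / Detection: Epi-absorbance via hydrolysed-nitrocefin quenching of white-plate fluorescence, 480/530 nm, EDTA stop / Evaluation: percent inhibition from optical density relative to buffer-blank wells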
Runt-SMMHC FRET: inhibitors of RUNX1 Runt–CBFb-SMMHC binding, primary screen, biochemical, FRET, Cerulean-Runt, Venus-CBFb-SMMHC, uHTS. Cerulean-Runt/Venus-CBFb-SMMHC FRET ratio 530/480, 1 h. Runt-related transcription factor 1 (Homo sapiens) + Core-binding factor subunit beta …. inhibition, % at 20 µM. AID 1434, 2008. 0.74% of 220,000 active;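 active means mean inhibition across duplicate retests at 20 µM reaching about 50%, limit read from the data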;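 further: 0% = DMSO wells and 100% = wells with excess untagged CBFb-SMMHC; inhibitors lower the FRET ratio by blocking Runt binding to CBFb-SMMHC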
Target sequence (Q01196 whole entry, looked up): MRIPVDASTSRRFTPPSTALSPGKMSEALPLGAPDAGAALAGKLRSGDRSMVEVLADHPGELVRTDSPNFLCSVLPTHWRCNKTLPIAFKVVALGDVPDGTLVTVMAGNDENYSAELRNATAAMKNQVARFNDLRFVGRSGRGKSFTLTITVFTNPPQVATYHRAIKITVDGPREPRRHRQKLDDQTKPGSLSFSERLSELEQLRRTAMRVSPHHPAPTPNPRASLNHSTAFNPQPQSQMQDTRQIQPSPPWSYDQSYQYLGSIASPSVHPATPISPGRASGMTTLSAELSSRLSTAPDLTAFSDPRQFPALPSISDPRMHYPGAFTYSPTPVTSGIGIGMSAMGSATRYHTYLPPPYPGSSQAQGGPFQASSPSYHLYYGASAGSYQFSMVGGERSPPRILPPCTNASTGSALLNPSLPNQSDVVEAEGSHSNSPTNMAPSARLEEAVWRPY
Target sequence (Q13951 whole entry, looked up): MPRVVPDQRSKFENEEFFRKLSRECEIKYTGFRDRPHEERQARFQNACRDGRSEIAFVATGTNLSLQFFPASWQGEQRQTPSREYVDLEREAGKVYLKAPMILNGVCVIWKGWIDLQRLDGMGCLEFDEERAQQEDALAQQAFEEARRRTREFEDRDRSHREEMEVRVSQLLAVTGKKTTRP
Runt-CBFb FRET: inhibitors of RUNX1 Runt–CBFb binding, primary screen, biochemical, FRET, Cerulean-Runt, Venus-CBFb, uHTS. Runt-related transcription factor 1 (Homo sapiens) + Core-binding factor subunit beta …. Cerulean-Runt/Venus-CBFb FRET ratio 530/480, 1 h. inhibition, % at 20 µM. 0.46% of 220,000 active;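 active means inhibition over about 50% at 20 µM in the single-dose screen, limit read from the data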;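 further: 0% = DMSO wells and 100% = excess unlabeled CBFb competitor control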
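Assay system: Cerulean-Runt domain / Medium: Tris 50 mM pH 7.5, KCl, K2SO4, 0.01% BSA / Timing: protein complex preformed 1 h, compound exposure 1 h, room temperature, dark / Measured by: FRET, excitation 422 nm, emission at 530 and 480 nm / Evaluation: loss of energy transfer signal / Control set: 5 µM unlabeled CBFb as full-inhibition high control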
VIM-2 inh: VIM-2 metallo-beta-lactamase inhibitors, primary screen, biochemical, epi-absorbance readout, Pseudomonas aeruginosa enzyme. inhibition, % at 5.6 µM. purified VIM-2, nitrocefin hydrolysis, epi-absorbance fluorescence. 0.89% of 290,000 active. AID 1527, 2009;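 active means inhibition above the mean of all tested compounds plus 3 SD, cutoff set per screening run, cut at about 7.5% in these data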;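 further: red hydrolysis product quenches plate fluorescence so inhibitors raise well fluorescence; 0% = enzyme with DMSO and 100% = DMSO without enzyme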
RanGTP-Impb inh: inhibitors of RanGTP-importin-beta interaction, primary screen, biochemical, FRET, CFP-Ran, YFP-importin-beta, homogeneous. Ran GTPase (GTP-bound) - importin-beta complex. cell-free CFP-Ran/YFP-importin-beta FRET ratio. inhibition, % (no concentration beside the values). 1.1% of 300,000 active. AID 2216, 2009;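 active means more than half of the replicate wells show a fall in the fluorescence ratio signal beyond about 16%, limit read from the data, passing the limit was not always enough; inconclusive means exactly half of the replicate wells pass the set limit; inactive means fewer than half of replicates pass the limit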;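 further: 0% = DMSO wells and 100% = Ran loaded with GDP instead of GTP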
An asterisk follows results filed as active.

`Cn1cnnc1SCC(=O)c1c[nH]c2ccccc12` gave IMP-1 inh -4.1, Runt-SMMHC FRET -2.1, Runt-CBFb FRET -2.2, VIM-2 inh -1.6 and RanGTP-Impb inh 31.3*.
Cc1cc(C)c2c(CN3CCN(Cc4ccccc4)CC3)cc(=O)oc2c1C was read as IMP-1 inh -1.4, VIM-2 inh 9.8* and RanGTP-Impb inh 1.4.
Nc1cccc2[nH]c(C(F)(F)F)nc12 was read as IMP-1 inh 14.9*, Runt-SMMHC FRET -10.6, Runt-CBFb FRET -5.5, VIM-2 inh 2.6 and RanGTP-Impb inh 7.1.
`Cc1cccn2c(=O)c3cc(C#N)c(=O)n(Cc4cccnc4)c3nc12` gave Runt-SMMHC FRET 41.0 and Runt-CBFb FRET 79.2*.
For CC1CCCCC1Nc1nc2ccc(Cl)cc2n2cnnc12 (stereo not drawn) the results were IMP-1 inh -3.5, VIM-2 inh -2.5 and RanGTP-Impb inh 1.1.
`Cc1ccc(Cn2c(=N)c(C(=O)NC3CCCCC3)cc3c(=O)n4ccccc4nc32)cc1` gave IMP-1 inh -2.0, VIM-2 inh 1.8 and RanGTP-Impb inh 161.1*.
Screening Cc1ccc2c(CN3CCCCC3)cc(=O)oc2c1C returned IMP-1 inh -2.6, VIM-2 inh 0.1 and RanGTP-Impb inh -3.1.
For CCN(CC)c1ccc(CN(C(=O)c2cccs2)C2CCS(=O)(=O)C2)cc1 (stereo not drawn) the results were IMP-1 inh -2.0, VIM-2 inh -1.5 and RanGTP-Impb inh 1.4.
O=C1CCN(S(=O)(=O)c2ccccc2)N1 was read as IMP-1 inh -0.1, Runt-SMMHC FRET -1.4, Runt-CBFb FRET -0.2, VIM-2 inh 9.7* and RanGTP-Impb inh -5.2.
For O=C(NCCc1ccccc1)c1coc(=O)c(Br)c1 the results were IMP-1 inh -0.7, VIM-2 inh -1.1 and RanGTP-Impb inh inconclusive.
Screening O=C(O)c1ccc(Nc2c3ccccc3nc3ccccc23)cc1 returned IMP-1 inh -1.3, VIM-2 inh -2.2 and RanGTP-Impb inh 20.0*.
`COc1ccccc1NC(=O)Cn1c(C)nc2c(sc(=S)n2Cc2ccco2)c1=O` gave IMP-1 inh -1.5, VIM-2 inh -0.7 and RanGTP-Impb inh 4.8.
`Cc1cc(=O)[nH]c2ccccc12` gave IMP-1 inh -1.8, Runt-SMMHC FRET -1.0, Runt-CBFb FRET -1.9, VIM-2 inh 0.0 and RanGTP-Impb inh -0.9.
Screening Cc1nn(-c2ccccc2)cc1/C=N/NC(N)=S returned IMP-1 inh -3.6, Runt-SMMHC FRET -0.9, Runt-CBFb FRET 1.1, VIM-2 inh -3.2 and RanGTP-Impb inh 0.3.
Screening O=C(NC(NNc1ccc([N+](=O)[O-])cc1)(C(F)(F)F)C(F)(F)F)c1ccccc1Cl returned IMP-1 inh -0.6, Runt-SMMHC FRET -6.7, Runt-CBFb FRET -1.4, VIM-2 inh 0.4 and RanGTP-Impb inh 23.1*.
COC(=O)C1=C(C)NC2=C(C(=O)CC(C)(C)C2)C1c1cccc(C)n1 (stereo not drawn) was read as IMP-1 inh -2.6, Runt-SMMHC FRET 86.7*, Runt-CBFb FRET 35.1, VIM-2 inh -2.7 and RanGTP-Impb inh 9.2.
For Cc1cc(C(=O)O)ccc1-c1ccc(/C=C2\SC(=O)N(CC(=O)Nc3ccc4c(c3)OCO4)C2=O)o1 the results were IMP-1 inh 8.0* and VIM-2 inh 0.2.
CC(C)Cc1nnc(NC(=O)CN2C(=O)NC3(CC(C)CC(C)(C)C3)C2=O)s1 (stereo not drawn) was read as RanGTP-Impb inh -1.3.
Cc1nnc(SCC(=O)n2c3c(c4ccccc42)CCCC3)s1 was read as IMP-1 inh -0.5, Runt-SMMHC FRET -12.4, Runt-CBFb FRET -5.8, VIM-2 inh 9.8* and RanGTP-Impb inh 2.3.
For COc1ccccc1NC(=O)C1CCCN(S(=O)(=O)c2ccccc2)C1 (stereo not drawn) the results were IMP-1 inh -1.5 and VIM-2 inh -1.9.
